Data taken from ChEMBL document CHEMBL4732106, “Paracetamol analogues conjugated by FAAH induce TRPV1-mediated antinociception without causing acute liver toxicity” (Eur J Med Chem, 2021).
The source made the active and inactive calls. The rule behind the calls is not given here.

How the values were obtained:
[1] = Prodrug conversion in FAAH+/+ mouse brain assessed as N-arachidonoyl conjugate level per g protein at 100 mg/kg, ip measured after 20 mins by LC-MS/MS analysis; type: ADME, organism-based; design: unit: pmol/g protein; conditions: in vivo
Outline: (§1)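 FAAH+/+ and FAAH-/- mice (both sexes) received the primary amine i.p. in saline (sometimes with 5% DMSO). Brains were collected 20 min later, frozen, and homogenized in Tris/EDTA/ascorbate with 10 μM MAFP. N-arachidonoyl conjugates were quantified by positive-ion LC-MS/MS and normalized to protein.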

[2] = Hepatotoxicity in C57BL/6 mouse assessed as centrilobular necrosis at 300 mg/kg, ip measured after 12 hrs by H and E staining based microscopic analysis; type: toxicity, organism-based; conditions: in vivo
Outline: (§2)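 Male C57BL/6 mice (8 weeks) were fasted 12–16 h, then given 300 mg kg⁻¹ i.p. in saline. At 12 h, blood was taken for serum ALT/AST (automated analyser). The left medial liver lobe was fixed in 4% formaldehyde, cryosectioned at 10 μm and stained with H&E. The ALT/AST ratio was tested against 1. Mean ± SEM, n = 6–7.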

[3] = Prodrug conversion in FAAH-/- mouse brain assessed as N-arachidonoyl conjugate level per g protein at 0.1 mM measured after 20 mins by LC-MS/MS analysis; type: ADME, tissue-based; conditions: in vitro, 100 µM
Outline: (§3)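 Brains from FAAH+/+ or FAAH-/- mice were homogenized in ice-cold 10 mM Tris with 1 mM EDTA and 0.3 mM ascorbic acid. Aliquots were incubated with 0.1 mM primary amine for 20 min at 37 °C with stirring. Reactions were stopped with cold acetone containing AM404-d4 internal standard, and conjugates were measured by LC-MS/MS. n = 5–7.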

[4] = target: T1, Fatty-acid amide hydrolase 1 (Mus musculus, UniProt O08914); assay: Substrate activity at FAAH in FAAH+/+ mouse brain assessed as N-arachidonoyl conjugate level per g protein at 0.1 mM measured after 20 mins by LC-MS/MS analysis; type: ADME, tissue-based; conditions: 100 µM; outline: as §3
T1 sequence (O08914 whole entry): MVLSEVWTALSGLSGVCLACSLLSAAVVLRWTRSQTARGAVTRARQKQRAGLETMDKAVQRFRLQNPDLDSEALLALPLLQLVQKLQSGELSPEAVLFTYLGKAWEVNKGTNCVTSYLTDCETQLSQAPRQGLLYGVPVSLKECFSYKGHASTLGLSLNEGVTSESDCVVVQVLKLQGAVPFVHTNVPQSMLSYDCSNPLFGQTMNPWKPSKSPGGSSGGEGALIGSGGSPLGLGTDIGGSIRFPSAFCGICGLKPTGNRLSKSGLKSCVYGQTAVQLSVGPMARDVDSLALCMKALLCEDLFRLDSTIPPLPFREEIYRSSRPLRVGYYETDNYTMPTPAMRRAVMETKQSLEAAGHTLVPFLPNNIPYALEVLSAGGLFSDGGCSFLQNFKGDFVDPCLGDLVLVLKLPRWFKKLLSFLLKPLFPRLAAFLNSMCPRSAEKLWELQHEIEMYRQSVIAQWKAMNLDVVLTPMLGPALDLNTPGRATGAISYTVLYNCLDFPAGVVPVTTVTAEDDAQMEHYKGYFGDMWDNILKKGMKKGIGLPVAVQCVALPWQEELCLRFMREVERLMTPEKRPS

Mus musculus [5] = assay: Antinociceptive activity in C57BL/6 mouse assessed as reduction in licking time during second phase at 50 mg/kg, ip treated for 10 mins and measured for 15 to 40 mins in presence of FAAH inhibitor URB937 by formalin test; type: functional, organism-based; conditions: time 50.0 min
Outline: (§4)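 Male C57BL/6 mice, 8 weeks old. URB937 (5 μg in 5 μl) or capsazepine (10 μg in 5 μl) was given i.c.v. under brief isoflurane, 2 mm deep, 5 min before the i.p. test amine. Formalin 2.5% (25 μl) was injected intraplantar 10 min after dosing. Paw biting/licking time was scored in phase I (0–5 min) and phase II (15–40 min) by a blinded observer. Mean ± SEM, n = 8–14.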

Mus musculus [6] = assay: Antinociceptive activity in ip dosed C57BL/6 mouse assessed as reduction in licking time during first phase treated for 10 mins and measured for 5 mins by formalin test; type: functional, organism-based; conditions: dose 25-100 mg/kg, time 15.0 min
Outline: (§5)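 Male C57BL/6 mice, 8 weeks old, randomized in equal blocks (5–10 per group), observer blinded. The test amine or vehicle was given i.p. 10 min before intraplantar 2.5% formalin (25 μl/mouse). Time spent biting/licking the injected paw was recorded in phase I (0–5 min) and phase II (15–40 min). Mean ± SEM, n = 5–6.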

[7] = Prodrug conversion in FAAH-/- mouse brain assessed as N-arachidonoyl conjugate level per g protein at 100 mg/kg, ip measured after 20 mins by LC-MS/MS analysis; type: ADME, organism-based; design: unit: pmol/g protein; conditions: in vivo; outline: as §1
Mus musculus [8] = assay: Antinociceptive activity in ip dosed C57BL/6 mouse assessed as reduction in licking time during second phase treated for 10 mins and measured for 15 to 40 mins by formalin test; type: functional, organism-based; conditions: dose 25-100 mg/kg, time 50.0 min; outline: as §5
Mus musculus [9] = assay: Antinociceptive activity in C57BL/6 mouse assessed as reduction in licking time during second phase at 50 mg/kg, ip treated for 10 mins and measured for 15 to 40 mins in presence of TRPV1 antagonist capsazepine by formalin test; type: functional, organism-based; conditions: time 50.0 min; outline: as §4
Mus musculus [10] = assay: Antinociceptive activity in C57BL/6 mouse assessed as reduction in licking time during first phase at 50 mg/kg, ip treated for 10 mins and measured for 5 mins in presence of TRPV1 antagonist capsazepine by formalin test; type: functional, organism-based; conditions: time 15.0 min; outline: as §4
[11] = Hepatotoxicity in C57BL/6 mouse assessed as change in ALT level at 300 mg/kg, ip measured after 12 hrs; type: toxicity, organism-based; conditions: in vivo; outline: as §2
[12] = Effect on locomotor activity in C57BL/6 mouse assessed as change in latency to fall at 50 to 75 mg/kg, ip treated for 10 mins measured up to 60 mins by rotarod test; type: ADME, organism-based; conditions: in vivo, 1 h, dose 50-75 mg/kg
Outline: (§6)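 Male C57BL/6 mice were first trained on a rotarod at a constant 4 rpm in 1-min sessions. At various times after i.p. dosing, the drum was accelerated from 4 to 40 rpm over 5 min and the latency to fall was recorded.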

Mus musculus [13] = assay: Antinociceptive activity in C57BL/6 mouse assessed as reduction in licking time during first phase at 50 mg/kg, ip treated for 10 mins and measured for 5 mins in presence of FAAH inhibitor URB937 by formalin test; type: functional, organism-based; conditions: time 15.0 min; outline: as §4
[14] = target: T2, Transient receptor potential cation channel subfamily V member 1 (Rattus norvegicus, UniProt O35433); assay: Agonist activity at TRPV1 in rat isolated mesenteric arteries assessed as vasorelaxation of phenylephrine-induced contraction in presence of TRPV1 antagonist capsazepine; type: tissue-based, Artery
T2 sequence (O35433 whole entry): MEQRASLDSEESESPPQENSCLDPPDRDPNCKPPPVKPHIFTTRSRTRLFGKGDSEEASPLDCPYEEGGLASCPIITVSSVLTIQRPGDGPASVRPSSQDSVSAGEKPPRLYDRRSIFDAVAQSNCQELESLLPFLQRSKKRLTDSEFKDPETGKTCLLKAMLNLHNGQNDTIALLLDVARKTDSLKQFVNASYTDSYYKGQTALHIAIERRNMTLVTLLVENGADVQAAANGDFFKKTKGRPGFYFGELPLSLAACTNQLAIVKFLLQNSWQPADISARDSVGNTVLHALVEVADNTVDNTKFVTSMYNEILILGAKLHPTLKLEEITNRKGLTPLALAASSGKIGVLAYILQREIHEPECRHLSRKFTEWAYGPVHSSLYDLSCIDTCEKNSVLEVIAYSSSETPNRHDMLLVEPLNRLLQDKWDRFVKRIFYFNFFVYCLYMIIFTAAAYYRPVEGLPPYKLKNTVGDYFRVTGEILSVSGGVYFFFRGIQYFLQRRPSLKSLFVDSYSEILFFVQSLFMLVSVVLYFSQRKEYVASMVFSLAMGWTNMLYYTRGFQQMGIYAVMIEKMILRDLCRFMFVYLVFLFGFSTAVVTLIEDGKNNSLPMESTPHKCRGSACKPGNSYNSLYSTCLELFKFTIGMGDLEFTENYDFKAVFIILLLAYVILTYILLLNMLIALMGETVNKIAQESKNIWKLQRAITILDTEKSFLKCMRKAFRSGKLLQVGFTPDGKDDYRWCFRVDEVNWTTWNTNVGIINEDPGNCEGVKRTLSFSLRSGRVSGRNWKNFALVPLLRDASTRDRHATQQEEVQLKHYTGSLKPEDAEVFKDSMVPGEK
Outline: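 Segments from male Wistar rats (200–250 g) were bathed in pH 7.4 physiological salt solution at 37 °C, gassed 95% O₂/5% CO₂, with indomethacin 10 μM and Nω-nitro-L-arginine 100 μM present. After phenylephrine precontraction, conjugate concentration–relaxation curves were run in the presence of capsazepine 3 μM. pEC₅₀ is the negative log molar concentration giving half-maximal relaxation; mean ± SEM, n = animals.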

[15] = target: T2, Transient receptor potential cation channel subfamily V member 1; assay: Agonist activity at TRPV1 in rat isolated mesenteric arteries assessed as vasorelaxation of phenylephrine-induced contraction; type: tissue-based, Artery
Outline: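 Indomethacin 10 μM and Nω-nitro-L-arginine 100 μM were present throughout. Segments were precontracted with phenylephrine and exposed to conjugate concentrations. pEC₅₀ taken at half-maximal relaxation; mean ± SEM, n = animals.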

[16] = Effect on locomotor activity in C57BL/6 mouse assessed as change in latency to fall at 25 mg/kg, ip treated for 10 mins measured up to 60 mins by rotarod test; type: ADME, organism-based; conditions: in vivo, 1 h; outline: as §6
Mus musculus [17] = assay: Antinociceptive activity in C57BL/6 mouse assessed as reduction in licking time during second phase at 25 mg/kg, ip treated for 10 mins and measured for 15 to 40 mins in presence of TRPV1 antagonist capsazepine by formalin test; type: functional, organism-based; conditions: time 50.0 min; outline: as §4
Mus musculus [18] = assay: Antinociceptive activity in C57BL/6 mouse assessed as reduction in licking time during first phase at 25 mg/kg, ip treated for 10 mins and measured for 5 mins in presence of FAAH inhibitor URB937 by formalin test; type: functional, organism-based; conditions: time 15.0 min; outline: as §4
Mus musculus [19] = assay: Antipyretic activity against LPS-induced C57BL/6 mouse model of hyperthermia assessed as PGE2 level in diencephalon at 25 mg/kg, ip measured after 40 mins by LC-MS/MS analysis relative to control; type: functional
Outline: (§7)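 Male C57BL/6 mice got LPS (E. coli O111:B4, 100 μg kg⁻¹ i.p.) or saline, then 3 h later the drug i.p. in Ringer's acetate vehicle. Diencephalon was taken 40 min later and homogenized in Tris/EDTA/ascorbate with 10 μM MAFP and 100 μM ibuprofen. Prostanoids were quantified by negative-ion LC-MS/MS and expressed as % of LPS + vehicle. n = 6.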

Mus musculus [20] = assay: Antipyretic activity against LPS-induced C57BL/6 mouse model of hyperthermia assessed as reduction in body temperature at 25 mg/kg, ip measured after 48 mins; type: functional, organism-based
Outline: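 Male C57BL/6 mice carried telemetry and recovered ≥1 week before use, housed at 29 °C ambient (near-thermoneutral). LPS 100 μg kg⁻¹ i.p. or saline was given, then drug or Ringer's acetate vehicle i.p. 3 h later. Core temperature was recorded continuously and analysed at the nadir time point. n = 4–9 per group.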

Mus musculus [21] = assay: Antipyretic activity against LPS-induced C57BL/6 mouse model of hyperthermia assessed as TXB2 level in diencephalon at 25 mg/kg, ip measured after 40 mins by LC-MS/MS analysis relative to control; type: functional; outline: as §7
Mus musculus [22] = assay: Antinociceptive activity in C57BL/6 mouse assessed as reduction in licking time during second phase at 25 mg/kg, ip treated for 10 mins and measured for 15 to 40 mins in presence of FAAH inhibitor URB937 by formalin test; type: functional, organism-based; conditions: time 50.0 min; outline: as §4
Mus musculus [23] = assay: Antinociceptive activity in C57BL/6 mouse assessed as reduction in licking time during first phase at 25 mg/kg, ip treated for 10 mins and measured for 5 mins in presence of TRPV1 antagonist capsazepine by formalin test; type: functional, organism-based; conditions: time 15.0 min; outline: as §4
Mus musculus [24] = assay: Antipyretic activity against LPS-induced C57BL/6 mouse model of hyperthermia assessed as PGF2alpha level in diencephalon at 25 mg/kg, ip measured after 40 mins by LC-MS/MS analysis relative to control; type: functional; outline: as §7
Mus musculus [25] = assay: Antipyretic activity against LPS-induced C57BL/6 mouse model of hyperthermia assessed as 6-keto-PGF1alpha level in diencephalon at 25 mg/kg, ip measured after 40 mins by LC-MS/MS analysis relative to control; type: functional; outline: as §7
[26] = Prodrug conversion in FAAH+/+ mouse brain assessed as N-arachidonoyl conjugate level per g protein at 300 mg/kg, ip measured after 20 mins by LC-MS/MS analysis; type: ADME, organism-based; conditions: in vivo; outline: as §1
[27] = Prodrug conversion in FAAH-/- mouse brain assessed as N-arachidonoyl conjugate level per g protein at 300 mg/kg, ip measured after 20 mins by LC-MS/MS analysis; type: ADME, organism-based; conditions: in vivo; outline: as §1

Row | Compound | Drug metabolism [1] [pmol] | Drug metabolism [3] [nmol/g] | Drug metabolism [4] [nmol/g] | Drug metabolism [7] [pmol] | EC50 [14] [µM] | EC50 [15] [µM] | other results
1 | COc1ccc(N)cc1O | 283 | 0.06 | 3 | 42 |  |  | Activity [2]: Non-Toxic; Activity (Mus musculus [5]): inactive; Activity (Mus musculus [6]): Dose-dependent effect; Activity (Mus musculus [8]): Dose-dependent effect; Activity (Mus musculus [9]): inactive; Activity (Mus musculus [10]): Active; Activity [11]: Non-Toxic; Activity [12]: Non-Toxic; Activity (Mus musculus [13]): Active
2 | CCCCC/C=C\C/C=C\C/C=C\C/C=C\CCCC(=O)Nc1ccc(O)c(OC)c1 |  |  |  |  | 0.0158 | 0.00126 | 
3 | CCCCC/C=C\C/C=C\C/C=C\C/C=C\CCCC(=O)NCc1ccc2[nH]ncc2c1 |  |  |  |  | 0.158 | 0.00398 | 
4 | CCCCC/C=C\C/C=C\C/C=C\C/C=C\CCCC(=O)Nc1ccc(O)cc1 |  |  |  |  |  | 0.0501 | 
5 | Nc1ccc2[nH]ncc2c1 | 1731 | 0.09 | 12 | 161 |  |  | Activity [16]: Non-Toxic; Activity (Mus musculus [17]): inactive; Activity (Mus musculus [18]): Active; Activity (Mus musculus [19]): 96%; Activity [2]: Non-Toxic; Activity (Mus musculus [20]): Active; Activity (Mus musculus [21]): 91%; Activity (Mus musculus [22]): inactive; Activity (Mus musculus [6]): Dose-dependent effect; Activity (Mus musculus [8]): Dose-dependent effect; Activity (Mus musculus [23]): Active; Activity (Mus musculus [24]): 100%; Activity (Mus musculus [25]): 99%; Activity [11]: Non-Toxic
6 | COc1cc(CN)ccc1O |  | 0.01 | 2.5 |  |  |  | Drug metabolism [26]: 40 pmol; Activity [2]: Non-Toxic; Activity [11]: Non-Toxic; Drug metabolism [27]: Metabolite_Notdetected
7 | NCc1ccc2[nH]ncc2c1 | 58 | 0.04 | 2.5 | 58 |  |  | 
8 | COc1cc(N)ccc1O | 82 | 0.005 | 0.54 | 190 |  |  | 
9 | CCCCC/C=C\C/C=C\C/C=C\C/C=C\CCCC(=O)NCc1ccc(O)c(OC)c1 |  |  |  |  |  | 0.000501 | 
10 | CCCCC/C=C\C/C=C\C/C=C\C/C=C\CCCC(=O)Nc1ccc2[nH]ncc2c1 |  |  |  |  | 0.398 | 0.0126 | 
11 | CCCCC/C=C\C/C=C\C/C=C\C/C=C\CCCC(=O)Nc1ccc(OC)c(O)c1 |  |  |  |  | 0.0631 | 0.00316 | 
